# Runt-SMMHC FRET: Runt domain-CBFb-SMMHC interaction inhibition | Q01196+Q13951 | Cerulean-Runt/Venus-CBFb-SMMHC FRET ratio 530/480, 1 h | inhibition, % at 20 µM | 220,000 compounds, 0.74% hits | AID 1434;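 active = mean inhibition across duplicate retests at 20 µM reaching about 50%, limit read from the data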;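 also: 0% = DMSO wells and 100% = wells with excess untagged CBFb-SMMHC; inhibitors lower the FRET ratio by blocking Runt binding to CBFb-SMMHC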
# TNF necrop inh: inhibitors of TNF-alpha induced necroptosis in Jurkat FADD-/- cells | 220,000 compounds, 0.068% hits | activation (protection from cell death), % at 10 µM | Jurkat FADD-/- TNF necroptosis rescue, ATP luminescence, 24 h; 0 = TNF only, 100 = no-TNF cells | AID 463075;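 active = activation, meaning protection from cell death, of at least 50% relative to plate controls; inactive = activation below 50%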;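 also: necroptosis triggered by 40 ng/mL TNF-alpha added together with compound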
# Hck-Nef inh: blocks Nef-activated human Hck kinase; P08631; Recombinant Hck-YEEI plus Nef, Z-Lyte FRET kinase assay; inhibition, % at 20 µM; 220,000 compounds, 0.68% hits; AID 463187;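 active = Hck-Nef kinase inhibition above about 50%, limit read from the data; inactive = inhibition below that limit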;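 also: 0% = DMSO with Hck plus Nef and 100% = Hck alone without Nef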
# RanGTP-Impb inh: inhibitors of RanGTP-importin-beta interaction, primary screen, biochemical, FRET, CFP-Ran, YFP-importin-beta, homogeneous | cell-free CFP-Ran/YFP-importin-beta FRET ratio | inhibition, % (test concentration not listed) | 300,000 compounds, 1.1% hits;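 active = more than half of the replicate wells show a fall in the fluorescence ratio signal beyond about 16%, limit read from the data, passing the limit was not always enough; inconclusive = exactly half of the replicate wells pass the set limit; inactive = fewer than half of replicates pass the limit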;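 also: 0% = DMSO wells and 100% = Ran loaded with GDP instead of GTP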
# Runt-CBFb FRET: blocks binding of human RUNX1 Runt domain to CBFb; Q01196+Q13951; Cerulean-Runt/Venus-CBFb FRET ratio 530/480, 1 h; inhibition, % at 20 µM; 220,000 compounds, 0.46% hits; AID 1496;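 active = inhibition over about 50% at 20 µM in the single-dose screen, limit read from the data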;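 also: 0% = DMSO wells and 100% = excess unlabeled CBFb competitor control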
#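 Assay system: Cerulean-Runt domain / Medium: Tris 50 mM pH 7.5, KCl, K2SO4, 0.01% BSA / Timing: protein complex preformed 1 h, compound exposure 1 h, room temperature, dark / Measured by: FRET, excitation 422 nm, emission at 530 and 480 nm / Evaluation: loss of energy transfer signal / Control set: 5 µM unlabeled CBFb as full-inhibition high control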
# L929 necroptosis: L929 zVAD cell death inhibition; L929 zVAD necroptosis rescue, ATP luminescence, 24 h; with zVAD 60 µM; viability rescue, % at 10 µM; 220,000 compounds, 0.38% hits; AID 1377;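 active = activation, scaled between plate controls, above about 75%, limit read from the data; inactive = activation under that limit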;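 also: 0% = zVAD with DMSO and 100% = DMSO alone without zVAD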
# zVAD death conf: confirmed blocker of zVAD induced death in L929 cells | L929 zVAD-induced necroptosis rescue, ATP luminescence, 24 h | activation (protection from necroptosis), % at 10 µM | 760 compounds, 16% hits | shares compounds with L929 necroptosis;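 active = mean protection from necroptosis of at least 50% over duplicate tests; inactive = mean protection below 50%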;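 also: 0% = cells with zVAD alone and 100% = vehicle cells without zVAD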
# * marks the source's active call; other numbers are inactive results; ? = inconclusive; . = no result given. An excerpt weighted towards active compounds, which were near 2.1% of everything screened.
SMILES,Runt-SMMHC FRET,TNF necrop inh,Hck-Nef inh,RanGTP-Impb inh,Runt-CBFb FRET,L929 necroptosis,zVAD death conf
COc1ccc(NC(=O)Nc2ccccn2)cc1OC,-4,8,21,27*,-1,76*,35
CC(C)(C)NC(=O)N1CCCN(c2ccc(C(F)(F)F)cn2)CC1,0,-1,6,1,1,1,.
COc1cccc(CN2CCC(C(=O)Nc3ccc(-c4cccc(C)c4)cc3)CC2)c1O,.,.,.,2,.,.,.
CCC(=O)Nc1nc2ccc3sc(C)nc3c2s1,-5,-4,19,-1,2,79*,8
COC(=O)c1ccc(NC(=O)CSC2=NCCN2)cc1,4,-8,3,1,6,92*,12
O=c1cc(C(F)(F)F)oc2c1ccc1ccccc12,0,-2,5,?,-1,-1,.
Cn1c(C(=O)NCCCN2CCCCCC2)cc2c(=O)n(C)c3ccccc3c21,4,3,16,.,1,83*,39
CCC(NC(=O)CCl)c1ccc(C)cc1 (stereo unspecified),-1,19,22,-1,-2,77*,2
Cc1ccc(NC(=O)N2CCc3ccccc3C2)c(C)c1,.,.,.,1,.,.,.
CCCc1cc(C(=O)Nc2nccs2)cs1,3,38,8,-1,-1,99*,80*
c1cncc(-c2nnc3sc(-c4ccco4)nn23)c1,-3,0,3,5,3,0,.
Nc1ccc2c(c1)Cc1cc([N+](=O)[O-])ccc1-2,-57,-4,-1,-16,-20,8,.
CN(C)C1=NCCN1CCc1cccc(F)c1,.,.,.,-2,.,.,.
CCN(CC)CCCNC(=O)c1cc(Sc2nnc(C)s2)nc2ccccc12,1,7,3,5,2,79*,10
COc1ccc(CCNC(=O)C/C(C)=N/NC(=O)C(c2ccccc2)c2ccccc2)cc1OC,2,36,18,2,1,80*,10
CCN1CCN(C(=O)c2cc(COc3ccc(C(C)=O)cc3OC)on2)CC1,.,.,.,-2,.,.,.
CCC(=O)N(Cc1cc(=O)[nH]c2ccccc12)c1ccc(C)cc1C,.,.,.,0,.,.,.
N#CCOc1ccc2oc(-c3ccco3)cc(=O)c2c1,-6,-2,4,?,4,76*,1
O=C(Nc1ncc2c(n1)-c1ccccc1CC2)C1CC1,-3,-4,-33,5,1,76*,2
O=C(CSc1nc(C2CCCCC2)n(-c2ccccc2)n1)NCC(F)(F)F,2,0,1,-3,0,0,.
O=C(Nc1nccs1)c1cccc(NC(=O)C(F)(F)F)c1,-6,15,0,4,0,97*,47
Nc1nc2sc3c(c2c(=O)s1)CCCC3,0,-2,2,0,1,0,.
CCOc1cc(/C=C2/SC(=S)NC2=O)ccc1OC(=O)c1ccco1,-10,3,27,-2,-11,79*,2
O=C(O)CN1C(=O)C(=O)N(Cc2ccccc2F)C1=O,.,.,.,6,.,.,.
COc1cc(-c2cc(=O)c3ccccc3o2)ccc1O,-139,-1,-72,2,-40,71,.
Cc1cccc2[nH]c(-c3ccc(NC(=O)c4ccco4)cc3)nc12,1,0,0,4,-2,84*,2
CC#CC(=O)N1CCC(Oc2cccc(C(=O)NCc3ccccn3)c2)CC1,.,.,.,-3,.,.,.
CCC(SC1=NCCS1)C(=O)Nc1nnc(-c2ccccc2OC)s1 (stereo unspecified),1,3,3,6,1,83*,1
O=C(NNC(=O)c1ccc(NC(=O)c2ccccc2)cc1)Nc1ccccc1,1,2,18,-2,0,76*,37

# Screening data (PubChem)
